How the values were obtained:
[1] = target: T1, Progesterone receptor (Homo sapiens, UniProt P06401); assay: Antagonistic activity was determined in Human progesterone receptor(hPR) of CV-1 cells in cotransfection assay.; assay type: functional, cell-based
T1 sequence (P06401 whole entry): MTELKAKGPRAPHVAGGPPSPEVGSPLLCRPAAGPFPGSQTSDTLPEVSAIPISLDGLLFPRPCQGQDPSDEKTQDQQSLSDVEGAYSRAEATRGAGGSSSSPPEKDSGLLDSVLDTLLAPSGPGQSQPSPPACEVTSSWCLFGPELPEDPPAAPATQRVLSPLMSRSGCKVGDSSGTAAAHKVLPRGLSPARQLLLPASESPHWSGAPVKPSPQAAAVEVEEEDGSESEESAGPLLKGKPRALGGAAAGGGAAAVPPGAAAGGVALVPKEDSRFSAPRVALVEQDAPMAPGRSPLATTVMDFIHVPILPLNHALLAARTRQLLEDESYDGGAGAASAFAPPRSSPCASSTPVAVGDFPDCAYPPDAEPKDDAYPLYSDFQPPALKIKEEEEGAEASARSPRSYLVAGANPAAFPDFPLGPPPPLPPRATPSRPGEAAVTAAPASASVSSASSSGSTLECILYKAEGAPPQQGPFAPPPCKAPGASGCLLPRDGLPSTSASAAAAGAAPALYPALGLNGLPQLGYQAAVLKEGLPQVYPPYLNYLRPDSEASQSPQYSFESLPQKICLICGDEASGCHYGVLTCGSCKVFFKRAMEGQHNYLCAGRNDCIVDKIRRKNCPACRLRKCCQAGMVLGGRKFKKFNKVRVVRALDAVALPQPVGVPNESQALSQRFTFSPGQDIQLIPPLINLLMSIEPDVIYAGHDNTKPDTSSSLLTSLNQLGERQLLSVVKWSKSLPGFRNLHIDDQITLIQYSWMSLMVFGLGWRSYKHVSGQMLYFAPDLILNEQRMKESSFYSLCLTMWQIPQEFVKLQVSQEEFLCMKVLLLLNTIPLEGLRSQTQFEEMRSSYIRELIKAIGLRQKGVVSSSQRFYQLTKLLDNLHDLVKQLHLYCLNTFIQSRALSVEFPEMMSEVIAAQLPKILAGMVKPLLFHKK

[2] = target: T2, Progesterone receptor (Homo sapiens) (UniProt P06401); assay: Human progesterone receptor (hPR) antagonist efficacy was determined as a function (%) of maximal inhibition of progesterone at EC50 value.; assay type: functional
T2 sequence (whole entry): T1 sequence (P06401 whole entry)
In short: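 hPR antagonist-mode cotransfection in CV-1 cells transiently transfected by calcium phosphate coprecipitation with hPR plasmid, MTV-LUC reporter, pRS-β-Gal and filler DNA. […] Values come from one, two, or at least three experiments in triplicate.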

[3] = target: T1, Progesterone receptor; assay: Agonistic activity to the human progesterone receptor (hPR)assayed in CV-1 cells in cotransfection assay.; assay type: functional, cell-based
[4] = target: T2, Progesterone receptor (Homo sapiens); assay: Agonist efficacy for human progesterone receptor (hPR) was compared to that of progesterone (100%); assay type: functional
In short: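 Cotransfection assay in CV-1 cells transiently transfected by calcium phosphate coprecipitation with hPR plasmid, MTV-LUC reporter, pRS-β-Gal and filler DNA. Full dose–response curves from 10^-12 to 10^-5 M were run. […] Values are the mean of at least three experiments with triplicate determinations, or of two experiments, or a single experiment.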

[5] = target: T1, Progesterone receptor; assay: The binding affinity on Human progesterone receptor (hPR-A) using progesterone as radioligand.
[6] = target: T3, Mineralocorticoid receptor (Homo sapiens, UniProt P08235); assay: Antagonistic activity was determined in Human mineralocorticoid receptor(hMR) of CV-1 cells in cotransfection assay.; assay type: functional, cell-based
T3 sequence (P08235 whole entry): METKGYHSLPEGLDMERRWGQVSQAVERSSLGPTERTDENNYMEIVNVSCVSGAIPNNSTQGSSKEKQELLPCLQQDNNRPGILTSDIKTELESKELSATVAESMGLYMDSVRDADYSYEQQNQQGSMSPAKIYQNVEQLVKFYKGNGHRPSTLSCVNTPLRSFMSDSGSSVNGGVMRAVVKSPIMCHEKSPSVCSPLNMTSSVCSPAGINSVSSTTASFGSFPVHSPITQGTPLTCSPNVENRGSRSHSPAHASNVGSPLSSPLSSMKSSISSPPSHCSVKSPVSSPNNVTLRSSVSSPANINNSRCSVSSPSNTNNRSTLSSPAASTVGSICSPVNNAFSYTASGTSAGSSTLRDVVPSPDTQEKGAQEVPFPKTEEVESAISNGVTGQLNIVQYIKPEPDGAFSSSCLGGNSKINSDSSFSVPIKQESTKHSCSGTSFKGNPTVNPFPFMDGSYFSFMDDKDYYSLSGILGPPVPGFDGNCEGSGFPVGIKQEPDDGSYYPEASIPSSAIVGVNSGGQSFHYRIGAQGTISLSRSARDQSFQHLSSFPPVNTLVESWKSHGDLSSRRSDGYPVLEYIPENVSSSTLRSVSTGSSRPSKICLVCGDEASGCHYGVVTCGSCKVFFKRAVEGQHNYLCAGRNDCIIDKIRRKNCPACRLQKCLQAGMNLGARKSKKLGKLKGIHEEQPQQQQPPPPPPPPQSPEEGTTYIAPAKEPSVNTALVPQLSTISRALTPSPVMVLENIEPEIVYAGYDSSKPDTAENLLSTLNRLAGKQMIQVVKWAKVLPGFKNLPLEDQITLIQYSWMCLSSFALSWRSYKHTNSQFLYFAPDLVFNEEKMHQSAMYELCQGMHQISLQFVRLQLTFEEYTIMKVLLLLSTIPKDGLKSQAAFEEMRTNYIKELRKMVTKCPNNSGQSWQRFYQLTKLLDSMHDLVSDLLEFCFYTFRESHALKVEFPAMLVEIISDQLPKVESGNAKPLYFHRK

[7] = target: T4, Glucocorticoid receptor (Homo sapiens, UniProt P04150); assay: Agonist activity against Human glucocorticoid receptor(hGR) expressed in CV-1 cells; assay type: functional, cell-based
T4 sequence (P04150 whole entry): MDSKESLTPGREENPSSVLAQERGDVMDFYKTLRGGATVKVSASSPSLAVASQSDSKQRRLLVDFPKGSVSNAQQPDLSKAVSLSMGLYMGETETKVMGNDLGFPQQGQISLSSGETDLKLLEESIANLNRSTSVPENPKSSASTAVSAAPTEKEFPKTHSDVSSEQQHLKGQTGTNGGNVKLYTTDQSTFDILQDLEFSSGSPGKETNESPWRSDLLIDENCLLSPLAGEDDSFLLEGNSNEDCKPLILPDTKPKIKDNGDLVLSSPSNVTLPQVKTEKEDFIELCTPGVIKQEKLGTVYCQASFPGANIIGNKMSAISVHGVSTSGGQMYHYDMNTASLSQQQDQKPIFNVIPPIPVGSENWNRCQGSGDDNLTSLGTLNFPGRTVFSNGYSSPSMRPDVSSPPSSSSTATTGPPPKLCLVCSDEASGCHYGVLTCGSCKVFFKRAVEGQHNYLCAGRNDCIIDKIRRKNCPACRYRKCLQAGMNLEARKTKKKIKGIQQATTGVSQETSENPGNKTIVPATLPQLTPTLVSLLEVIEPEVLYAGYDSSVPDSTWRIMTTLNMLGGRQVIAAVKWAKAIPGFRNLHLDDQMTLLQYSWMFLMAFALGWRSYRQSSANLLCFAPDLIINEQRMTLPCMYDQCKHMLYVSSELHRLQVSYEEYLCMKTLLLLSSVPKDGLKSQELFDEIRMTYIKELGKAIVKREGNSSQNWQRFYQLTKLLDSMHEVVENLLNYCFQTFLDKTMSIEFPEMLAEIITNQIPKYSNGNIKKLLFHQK

[8] = target: T4, Glucocorticoid receptor
[9] = target: T5, Androgen receptor (Homo sapiens, UniProt P10275)
T5 sequence (P10275 whole entry): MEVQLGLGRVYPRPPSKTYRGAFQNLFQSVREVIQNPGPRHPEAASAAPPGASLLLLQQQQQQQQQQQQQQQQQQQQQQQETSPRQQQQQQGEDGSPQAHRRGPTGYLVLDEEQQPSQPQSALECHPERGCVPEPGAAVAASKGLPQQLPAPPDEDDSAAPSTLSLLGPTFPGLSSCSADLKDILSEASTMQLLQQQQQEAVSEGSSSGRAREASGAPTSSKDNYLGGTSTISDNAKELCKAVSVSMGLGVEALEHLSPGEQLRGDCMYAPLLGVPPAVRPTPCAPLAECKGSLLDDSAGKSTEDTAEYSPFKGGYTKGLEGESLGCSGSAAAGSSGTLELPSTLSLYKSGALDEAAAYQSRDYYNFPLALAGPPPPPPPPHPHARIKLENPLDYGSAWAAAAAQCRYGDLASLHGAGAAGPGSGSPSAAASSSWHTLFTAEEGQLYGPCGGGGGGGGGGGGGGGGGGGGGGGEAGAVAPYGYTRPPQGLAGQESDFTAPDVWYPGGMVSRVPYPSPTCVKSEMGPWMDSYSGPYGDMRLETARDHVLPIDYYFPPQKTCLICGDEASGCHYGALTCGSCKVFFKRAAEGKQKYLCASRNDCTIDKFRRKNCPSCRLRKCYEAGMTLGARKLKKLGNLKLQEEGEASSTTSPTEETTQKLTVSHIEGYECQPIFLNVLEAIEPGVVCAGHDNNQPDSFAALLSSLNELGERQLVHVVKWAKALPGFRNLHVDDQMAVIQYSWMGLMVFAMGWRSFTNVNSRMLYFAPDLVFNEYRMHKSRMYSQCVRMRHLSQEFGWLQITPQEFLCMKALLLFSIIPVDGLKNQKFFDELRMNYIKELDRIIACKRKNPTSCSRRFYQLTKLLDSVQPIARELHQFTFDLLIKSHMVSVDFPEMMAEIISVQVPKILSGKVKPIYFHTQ

[10] = target: T4, Glucocorticoid receptor; remark: listed apart in the source
[11] = target: T5, Androgen receptor; remark: listed apart in the source

SMILES | IC50 [1] | Efficacy [2] | EC50 [3] | Efficacy [4] | Ki [5] | IC50 [6] | EC50 [7] | Ki [8] | Ki [9] | IC50 [10] | IC50 [11]
CC1=CC(C)(C)Nc2ccc3c(c21)C(c1cc(F)cc(Br)c1)Oc1ccccc1-3 (stereo unspecified) | 1210 nM | 65% | 27 nM | 49% | 2.4 nM |  |  |  |  |  | 
CC(=O)c1ccc(C2Oc3ccccc3-c3ccc4c(c32)C(C)=CC(C)(C)N4)cc1 (stereo unspecified) | 132 nM | 68% | > 10000 nM | < 20% | 8.8 nM |  |  |  |  |  | 
COc1ccc(C2Oc3ccccc3-c3ccc4c(c32)C(C)=CC(C)(C)N4)cc1 (stereo unspecified) | 105 nM | 65% | > 10000 nM | < 20% | 13.3 nM |  |  |  |  |  | 
CC(=O)O[C@]1(C(C)=O)CC[C@H]2[C@@H]3C[C@H](C)C4=CC(=O)CC[C@]4(C)[C@H]3CC[C@@]21C [MEDROXYPROGESTERONE ACETATE] |  |  |  |  |  | 1200 nM | 10 nM | 13.2 nM |  |  | 
CC1=CC(C)(C)Nc2ccc3c(c21)C(c1cccc(Br)n1)Oc1ccccc1-3 (stereo unspecified) | 71 nM | 86% | 1700 nM | 21% | 13.8 nM |  |  |  |  |  | 
CC1=CC(C)(C)Nc2ccc3c(c21)C(c1ccc(F)cc1)Oc1ccccc1-3 (stereo unspecified) | 342 nM | 77% | 8 nM | 28% | 5.3 nM |  |  |  |  |  | 
CC1=CC(C)(C)Nc2ccc3c(c21)C(c1ccc(F)c(C(F)(F)F)c1)Oc1ccccc1-3 (stereo unspecified) | 4600 nM | 56% | 25 nM | 60% | 6.8 nM |  |  |  |  |  | 
CC1=CC(C)(C)Nc2ccc3c(c21)C(c1ccc(C(F)(F)F)cc1)Oc1ccccc1-3 (stereo unspecified) | 150 nM | 49% | 33 nM | 35% | 10.8 nM |  |  |  |  |  | 
CC1=CC(C)(C)Nc2ccc3c(c21)C(c1cccc(F)c1)Oc1ccccc1-3 (stereo unspecified) | 150 nM | 74% | 8 nM | 48% | 0.69 nM |  |  |  |  |  | 
CC1=CC(C)(C)Nc2ccc3c(c21)C(c1ccc(Br)nc1)Oc1ccccc1-3 (stereo unspecified) | 54 nM | 86% | 3900 nM | 24% | 3.9 nM |  |  |  |  |  | 
CC1=CC(C)(C)Nc2ccc3c(c21)C(c1ccccc1)Oc1ccccc1-3 (stereo unspecified) | 290 nM |  | 156 nM |  | 3.6 nM | 354 nM |  | 154 nM | 1860 nM | 226 nM | 745 nM

— ChEMBL document CHEMBL1131454 (J Med Chem, 1998)
